Measurements taken from ChEMBL document CHEMBL5724801, “EUbOPEN Chemogenomics Library - Multiplex” (2024).
Values joined by “and” are separate entries in the source; they are usually repeats but may differ in a detail not shown here. Identical values can stand only once.

Test system: Fibroblast
Experiment: Multiplex assay against human fibroblast
Assay type: toxicity, cell-based
Procedure, shortened: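 Live cells were stained at seeding with Hoechst33342, BioTracker Green Microtubule Cytoskeleton Dye, MitoTracker Red and Annexin V Alexa Fluor 680. Following compound addition, they were imaged on a CQ1 microscope at 37°C and 5% CO2 and gated by CellPathfinder machine learning into Hoechst high-intensity objects or normal cells, with normal cells split into healthy, pyknosed or fragmented nuclei and pyknosed cells into mitotic or apoptotic. Tubulin, mitochondrial-mass and membrane-permeability phenotypes are per cents of healthy-nucleus cells.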

[1] = 12 h, 1 µM, compound concentration 1 uM
[2] = 12 h, 10 µM, compound concentration 10 uM
[3] = 24 h, 1 µM, compound concentration 1 uM
[4] = 24 h, 10 µM, compound concentration 10 uM
[5] = 48 h, 1 µM, compound concentration 1 uM
[6] = 48 h, 10 µM, compound concentration 10 uM

Cl.Clc1ccc2nsnc2c1NC1=NCCN1 [TIZANIDINE HYDROCHLORIDE]
Population Apoptotic (%) [1]: 38% and 33%
Population Fragmented Nuclei (%) [1]: 10% and 24%
Population Healthy Nuclei (%) [1]: 72% and 49%
Population Hoechst High Intensity Objects (%) [1]: 3% and 4%
Population Membrane Permeable-Phenotype (%) [1]: 0% and 5%
Population Mitochondria Different-Phenotype (%) [1]: 4% and 5%
Population Mitotic Cells (%) [1]: 61% and 66%
Population Normal (%) [1]: 96% and 95%
Population Pyknosed Nuclei (%) [1]: 17% and 25%
Population Tubulin-Different-Phenotype (%) [1]: 21% and 50%
Total Cell Count [1]: 155 and 182
Population Apoptotic (%) [2]: 36% and 21%
Population Fragmented Nuclei (%) [2]: 18% and 24%
Population Healthy Nuclei (%) [2]: 60% and 45%
Population Hoechst High Intensity Objects (%) [2]: 4%
Population Membrane Permeable-Phenotype (%) [2]: 0% and 7%
Population Mitochondria Different-Phenotype (%) [2]: 8% and 7%
Population Mitotic Cells (%) [2]: 64% and 78%
Population Normal (%) [2]: 95%
Population Pyknosed Nuclei (%) [2]: 20% and 29%
Population Tubulin-Different-Phenotype (%) [2]: 29% and 33%
Total Cell Count [2]: 129 and 143
Population Apoptotic (%) [3]: 52% and 42%
Population Healthy Nuclei (%) [3]: 76% and 49%
Population Hoechst High Intensity Objects (%) [3]: 2% and 4%
Population Membrane Permeable-Phenotype (%) [3]: 0% and 9%
Population Mitochondria Different-Phenotype (%) [3]: 0% and 4%
Population Mitotic Cells (%) [3]: 47% and 57%
Population Normal (%) [3]: 97% and 95%
Population Pyknosed Nuclei (%) [3]: 16% and 24%
Total Cell Count [3]: 146 and 182
Population Apoptotic (%) [4]: 45% and 47%
Population Fragmented Nuclei (%) [4]: 19%
Population Healthy Nuclei (%) [4]: 60% and 48%
Population Hoechst High Intensity Objects (%) [4]: 1% and 2%
Population Membrane Permeable-Phenotype (%) [4]: 0% and 9%
Population Mitochondria Different-Phenotype (%) [4]: 5% and 6%
Population Mitotic Cells (%) [4]: 54% and 52%
Population Normal (%) [4]: 98% and 97%
Population Pyknosed Nuclei (%) [4]: 20% and 32%
Population Tubulin-Different-Phenotype (%) [4]: 20% and 34%
Total Cell Count [4]: 122 and 135
Population Apoptotic (%) [5]: 47% and 55%
Population Fragmented Nuclei (%) [5]: 17% and 29%
Population Healthy Nuclei (%) [5]: 71% and 47%
Population Hoechst High Intensity Objects (%) [5]: 2% and 6%
Population Membrane Permeable-Phenotype (%) [5]: 2% and 6%
Population Mitochondria Different-Phenotype (%) [5]: 1% and 8%
Population Mitotic Cells (%) [5]: 52% and 44%
Population Normal (%) [5]: 97% and 93%
Population Pyknosed Nuclei (%) [5]: 10% and 23%
Population Tubulin-Different-Phenotype (%) [5]: 19% and 56%
Total Cell Count [5]: 167 and 166
Population Apoptotic (%) [6]: 69% and 63%
Population Fragmented Nuclei (%) [6]: 26% and 35%
Population Healthy Nuclei (%) [6]: 56% and 42%
Population Hoechst High Intensity Objects (%) [6]: 2%
Population Membrane Permeable-Phenotype (%) [6]: 0% and 6%
Population Mitochondria Different-Phenotype (%) [6]: 5% and 11%
Population Mitotic Cells (%) [6]: 30% and 36%
Population Normal (%) [6]: 97%
Population Pyknosed Nuclei (%) [6]: 17% and 21%
Population Tubulin-Different-Phenotype (%) [6]: 26% and 44%
Total Cell Count [6]: 133 and 141

Cl.Clc1cc2cc(c1)-c1cnn3ccc(nc13)NCCOCCO2
Population Apoptotic (%) [1]: 25.93% and 36.11%
Population Fragmented Nuclei (%) [1]: 12.14% and 4.56%
Population Healthy Nuclei (%) [1]: 61.65% and 80.5%
Population Hoechst High Intensity Objects (%) [1]: 0%
Population Membrane Permeable-Phenotype (%) [1]: 11.02% and 2.58%
Population Mitochondria Different-Phenotype (%) [1]: 4.72% and 10.82%
Population Mitotic Cells (%) [1]: 74.07% and 63.89%
Population Normal (%) [1]: 100%
Population Pyknosed Nuclei (%) [1]: 26.21% and 14.94%
Population Tubulin-Different-Phenotype (%) [1]: 11.02% and 23.2%
Total Cell Count [1]: 206 and 241
Population Apoptotic (%) [2]: 10.2% and 20.59%
Population Fragmented Nuclei (%) [2]: 10.65% and 5.56%
Population Healthy Nuclei (%) [2]: 66.67% and 78.7%
Population Hoechst High Intensity Objects (%) [2]: 0%
Population Membrane Permeable-Phenotype (%) [2]: 8.33% and 4.71%
Population Mitochondria Different-Phenotype (%) [2]: 12.5% and 18.82%
Population Mitotic Cells (%) [2]: 89.8% and 79.41%
Population Normal (%) [2]: 100%
Population Pyknosed Nuclei (%) [2]: 22.69% and 15.74%
Population Tubulin-Different-Phenotype (%) [2]: 22.22% and 26.47%
Total Cell Count [2]: 216
Population Apoptotic (%) [3]: 31.43% and 41.38%
Population Fragmented Nuclei (%) [3]: 12.22% and 6.72%
Population Healthy Nuclei (%) [3]: 71.95% and 82.46%
Population Hoechst High Intensity Objects (%) [3]: 0%
Population Membrane Permeable-Phenotype (%) [3]: 6.29% and 4.52%
Population Mitochondria Different-Phenotype (%) [3]: 3.14% and 6.33%
Population Mitotic Cells (%) [3]: 68.57% and 58.62%
Population Normal (%) [3]: 100%
Population Pyknosed Nuclei (%) [3]: 15.84% and 10.82%
Population Tubulin-Different-Phenotype (%) [3]: 15.09% and 21.72%
Total Cell Count [3]: 221 and 268
Population Fragmented Nuclei (%) [4]: 7.39% and 6.93%
Population Healthy Nuclei (%) [4]: 79.13% and 78.79%
Population Hoechst High Intensity Objects (%) [4]: 0%
Population Membrane Permeable-Phenotype (%) [4]: 3.3%
Population Mitochondria Different-Phenotype (%) [4]: 8.79% and 13.74%
Population Mitotic Cells (%) [4]: 90.32% and 69.7%
Population Normal (%) [4]: 100%
Population Pyknosed Nuclei (%) [4]: 13.48% and 14.29%
Population Tubulin-Different-Phenotype (%) [4]: 20.33% and 33.52%
Total Cell Count [4]: 230 and 231
Population Apoptotic (%) [5]: 31.03% and 50%
Population Fragmented Nuclei (%) [5]: 12.03% and 5.81%
Population Healthy Nuclei (%) [5]: 75.93% and 90.31%
Population Hoechst High Intensity Objects (%) [5]: 0%
Population Membrane Permeable-Phenotype (%) [5]: 3.28% and 3%
Population Mitotic Cells (%) [5]: 68.97% and 50%
Population Normal (%) [5]: 100%
Population Pyknosed Nuclei (%) [5]: 12.03% and 3.88%
Total Cell Count [5]: 241 and 258
Population Apoptotic (%) [6]: 16.67% and 38.89%
Population Fragmented Nuclei (%) [6]: 10.79% and 5.86%
Population Healthy Nuclei (%) [6]: 86.72% and 86.61%
Population Hoechst High Intensity Objects (%) [6]: 0%
Population Membrane Permeable-Phenotype (%) [6]: 1.91% and 6.76%
Population Mitochondria Different-Phenotype (%) [6]: 11% and 9.66%
Population Mitotic Cells (%) [6]: 83.33% and 61.11%
Population Normal (%) [6]: 100%
Population Pyknosed Nuclei (%) [6]: 2.49% and 7.53%
Population Tubulin-Different-Phenotype (%) [6]: 13.88% and 38.65%
Total Cell Count [6]: 241 and 239
